From ChEMBL document CHEMBL1137352, “Design and synthesis of novel isoquinoline-3-nitriles as orally bioavailable Kv1.5 antagonists for the treatment of atrial fibrillation” (J Med Chem, 2006)
Values belong to the compound of their own block, whether it stands above or below them. Activity calls are given as the source filed them. No cut-off for these calls is given here.

Assays:
[1] = species: Rattus norvegicus; experiment: Increase in atrial refractory period in surgically instrumented rat electrophysiology model; details: Cardiac atrium
[2] = species: Rattus norvegicus; experiment: Increase in AV node refractory period in surgically instrumented rat electrophysiology model; type: functional, organism-based
[3] = target: Voltage-gated inwardly rectifying potassium channel KCNH2 (Homo sapiens, UniProt Q12809); experiment: Binding affinity to hERG potassium channel
[4] = target: Potassium voltage-gated channel subfamily A member 5 (Homo sapiens, UniProt P22460); experiment: Antagonist activity at human Kv1.5 channel expressed in CHO cell membrane by HT clamp assay; type: functional, cell-based
Procedure, shortened: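 IC50 from 10-point concentration-response curves by HT-clamp voltage clamp, 3-4 cells per point. A reference Kv1.5 antagonist was run as positive control.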

[5] = Bioavailability in rat; type: ADME, organism-based; details: in vivo
[6] = Clearance in rat; type: ADME, organism-based; details: in vivo
[7] = Volume of distribution in rat; type: ADME, organism-based; details: in vivo, read-out: Vdss
[8] = species: Rattus norvegicus; experiment: Increase in atrial refractory period in surgically instrumented rat electrophysiology model; type: functional, organism-based; details: Cardiac atrium
[9] = species: Rattus norvegicus; experiment: Effect on AV node refractory period in surgically instrumented rat electrophysiology model at 35 uM; type: functional, organism-based
[10] = species: Rattus norvegicus; experiment: Increase in ventricular refractory period in surgically instrumented rat electrophysiology model; type: functional, organism-based; details: Cardiac ventricle
[11] = species: Canis familiaris; experiment: Effect on ventricular refractory period in dog electrophysiology model; type: functional, organism-based; details: Canis lupus familiaris; Cardiac ventricle
[12] = species: Canis familiaris; experiment: Increase in atrial refractory period in dog electrophysiology model; type: functional, organism-based; details: Canis lupus familiaris; Cardiac atrium

Sequence of Potassium voltage-gated channel subfamily A member 5 (P22460 whole entry): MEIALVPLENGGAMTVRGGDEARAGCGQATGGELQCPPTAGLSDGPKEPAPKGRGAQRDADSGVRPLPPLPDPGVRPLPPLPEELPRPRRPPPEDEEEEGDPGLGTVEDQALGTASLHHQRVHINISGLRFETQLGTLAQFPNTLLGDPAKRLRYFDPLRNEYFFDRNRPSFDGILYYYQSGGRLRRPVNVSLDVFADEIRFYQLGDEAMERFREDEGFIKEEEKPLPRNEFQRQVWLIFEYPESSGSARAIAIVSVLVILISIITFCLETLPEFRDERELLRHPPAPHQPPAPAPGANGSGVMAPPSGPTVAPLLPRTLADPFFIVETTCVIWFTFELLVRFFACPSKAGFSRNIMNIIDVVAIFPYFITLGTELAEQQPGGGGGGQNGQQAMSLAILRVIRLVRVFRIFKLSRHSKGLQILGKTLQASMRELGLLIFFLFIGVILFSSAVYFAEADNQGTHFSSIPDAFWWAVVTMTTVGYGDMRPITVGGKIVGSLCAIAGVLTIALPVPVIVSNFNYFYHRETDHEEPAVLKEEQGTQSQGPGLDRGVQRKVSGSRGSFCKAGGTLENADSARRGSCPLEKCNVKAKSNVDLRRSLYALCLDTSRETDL
Sequence of Voltage-gated inwardly rectifying potassium channel KCNH2 (Q12809 whole entry): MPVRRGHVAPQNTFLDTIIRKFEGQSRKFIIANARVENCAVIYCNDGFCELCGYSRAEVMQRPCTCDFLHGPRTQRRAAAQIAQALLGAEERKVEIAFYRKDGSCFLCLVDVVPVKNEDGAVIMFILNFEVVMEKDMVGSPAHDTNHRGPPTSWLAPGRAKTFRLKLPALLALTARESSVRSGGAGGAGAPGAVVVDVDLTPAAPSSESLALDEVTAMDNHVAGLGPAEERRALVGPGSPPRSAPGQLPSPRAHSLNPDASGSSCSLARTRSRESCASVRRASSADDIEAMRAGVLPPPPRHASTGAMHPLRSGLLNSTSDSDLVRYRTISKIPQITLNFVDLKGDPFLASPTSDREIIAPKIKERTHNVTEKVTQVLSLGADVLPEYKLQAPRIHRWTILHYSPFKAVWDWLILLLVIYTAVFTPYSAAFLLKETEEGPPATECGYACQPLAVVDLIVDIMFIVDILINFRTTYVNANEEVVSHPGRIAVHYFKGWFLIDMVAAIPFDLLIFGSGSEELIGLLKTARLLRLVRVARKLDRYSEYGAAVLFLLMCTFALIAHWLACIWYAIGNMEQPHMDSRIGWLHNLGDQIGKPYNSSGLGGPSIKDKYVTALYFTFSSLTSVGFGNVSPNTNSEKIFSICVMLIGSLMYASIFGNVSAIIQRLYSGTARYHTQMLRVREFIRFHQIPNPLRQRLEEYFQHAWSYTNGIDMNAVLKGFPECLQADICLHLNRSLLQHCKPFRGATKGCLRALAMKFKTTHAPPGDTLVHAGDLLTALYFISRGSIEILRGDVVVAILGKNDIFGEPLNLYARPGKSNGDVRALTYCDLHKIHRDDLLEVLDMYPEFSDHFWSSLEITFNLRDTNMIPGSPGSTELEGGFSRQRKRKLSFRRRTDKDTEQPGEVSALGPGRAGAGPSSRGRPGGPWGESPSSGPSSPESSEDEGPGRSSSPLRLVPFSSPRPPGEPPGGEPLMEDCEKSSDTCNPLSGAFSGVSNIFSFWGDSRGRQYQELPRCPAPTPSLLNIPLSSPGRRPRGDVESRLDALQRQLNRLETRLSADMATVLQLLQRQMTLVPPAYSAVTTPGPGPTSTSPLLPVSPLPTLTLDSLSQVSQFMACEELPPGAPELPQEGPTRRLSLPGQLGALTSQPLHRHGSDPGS

SMILES: COc1ccc2c(NC[C@H](O)CO)nc(C#N)c(-c3ccccc3)c2c1
- Activity [1]: Active
- Activity [2]: Active
- IC50 [3]: 15000 nM

- IC50 [4]: 690 nM
SMILES: COc1ccc2c(=O)n(CCO)c(C#N)c(-c3cccc(F)c3)c2c1

- bioavailability [5]: 11%
- IC50 [4]: 190 nM
- clearance [6]: 26 mL/min/kg
SMILES: COc1ccc2c(=O)n(C)c(CN(C)C)c(-c3ccccc3)c2c1
- IC50 [3]: 5300 nM

- bioavailability [5]: 67%
- IC50 [4]: 160 nM
- clearance [6]: 13 mL/min/kg
- Vd [7]: 1.7 L/kg
SMILES: COc1ccc2c(OC[C@H](O)CO)nc(C#N)c(-c3ccccc3)c2c1
- Activity [1]: Active
- IC50 [3]: 20500 nM

SMILES: COc1ccc2c(=O)n(C[C@H](O)CO)c(C#N)c(-c3ccccc3)c2c1
- Activity [8]: Active
- Activity [9]: inactive
- Activity [10]: Active

- IC50 [4]: 260 nM
SMILES: COc1ccc2c(-n3cnc(C)c3)nc(C#N)c(-c3cccc(F)c3)c2c1
- Activity [8]: Active

- IC50 [4]: 120 nM
SMILES: COc1ccc2c(=O)n(CC(CO)NCc3cccnc3)c(C#N)c(-c3ccccc3)c2c1 (centres undefined)
- IC50 [3]: 10000 nM

- IC50 [4]: 790 nM
SMILES: COCCN(C)CCn1c(C#N)c(-c2cccc(F)c2)c2cc(OC)ccc2c1=O

- IC50 [4]: 250 nM
SMILES: COc1ccc2c(=O)n(CC(O)CO)c(C#N)c(-c3cccc(C(F)(F)F)c3)c2c1 (centres undefined)

- IC50 [4]: 870 nM
SMILES: COc1ccc2c(=O)n(CC(O)CO)c(C#N)c(-c3cccc(F)c3)c2c1 (centres undefined)
- IC50 [3]: 33500 nM

SMILES: COc1ccc2c(C(=O)NCCO)nc(C#N)c(-c3ccccc3)c2c1
- Activity [8]: Active
- Activity [11]: inactive
- Activity [12]: Active
- IC50 [3]: > 30000 nM
